In ChEMBL document CHEMBL4513216, “Probing the Open Global Health Chemical Diversity Library for Multistage-Active Starting Points for Next-Generation Antimalarials” (ACS Infect Dis, 2020) one finds cytotoxicity data, which are given here for 73 compounds.

The data set can be described thus: Toxicity liver stage against HepG2, at 10uM. Format: cell-based. The arrangement: test concentration 10 uM, cell line HepG2-A16-CD81EGFP. Particulars: human, HepG2-A16-CD81EGFP cells; read-out: INHIBITION
The method, boiled down: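 Uninfected HepG2-A16-CD81EGFP cells, 3 × 10^3 per well, 1536-well, plated on prespotted compound at 10 μM final, parasite-free screening media added to match infected plates; puromycin 10 μM positive, DMSO 0.5% negative; run in parallel with 48 h PbLuc assay at 37 °C, 5% CO2; viability by CellTiter-Glo luminescence, normalized to controls.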
Regarding `COc1cc2c(cc1OC)S(=O)(=O)N(Cc1cccc(C)c1)C2=O`, the cytotoxicity at 10 µM was determined as 5.98%. As for `CC1(c2ccccc2)CCCN(Cc2nnc(-c3cccnc3)o2)C1` (stereo not drawn), the figure is -6.64%; as for `CC(=O)N1CCC(n2nccc2-c2cnc(N)nc2)CC1`, 1.3%; as for `CN1CCCC(CCC(=O)NCCc2nnc(N)s2)C1` (stereo not drawn), -146%.

Consider `CCCn1ncc(C(=O)NCCc2[nH]nc3c2CCCC3)c1C`, for which the cytotoxicity at 10 µM was -6.63%.

For `CNC(=O)CCS(=O)(=O)Cc1coc(-c2ccc(F)cc2)n1`, the cytotoxicity at 10 µM is -3%.

Turning to `Cc1cnn(CC2CCCN2C(=O)c2cc(C)nc3[nH]nc(C)c23)c1` (stereo not drawn), the cytotoxicity at 10 µM is -12.4%.

For `Cc1cc(-c2ccc(C(C)N3CCCCC3)cc2)cnc1N` (stereo not drawn), the cytotoxicity at 10 µM is -3.44%. Turning to `Cc1nc(C)n(CC2CCCN(Cc3ccc(C(N)=O)cc3)C2)n1` (stereo not drawn), the cytotoxicity at 10 µM is 0.818%. The same measure for `O=C(CCc1ccncc1)Nc1ccc(OCC2CC2)cc1`: -2.56%; for `Cc1nc2c(NCC(C)N(C)c3ccccc3)ncnc2o1` (stereo not drawn): 4.73%; for `COC(=O)C(C)(C)NC(=O)c1cc(COc2ccccc2OC)[nH]n1`: -4.83%. As for `Cc1nc(N(C)C)ncc1C(=O)NCCc1csc(-c2cnccn2)n1`, the figure is -5%; as for `O=C(NCc1cncc2c1CCN(CC1CCOC1)C2)c1ccno1` (stereo not drawn), 13%. On to `Cc1csc(N2CCN(C(=O)c3cc(C4CC4)[nH]n3)CC2)n1`, for which the cytotoxicity at 10 µM was found to be 3.34%. As for `Cc1cc(N)nc(C2(C)CCCN2C(=O)c2cnccn2)n1` (stereo not drawn), the figure is -27.1%. Take `O=C(CCc1cscn1)N1CCC(C(=O)O)(c2ccccc2)CC1`: the cytotoxicity at 10 µM was -5.36%.

Take `Cn1cncc1C(=O)N1C[C@@H]2CCN(c3cnccn3)C[C@@H]2C1`: the cytotoxicity at 10 µM is -96.6%. The same measure for `COc1cccc(CC(=O)N2CCCC(c3nncn3C)C2)c1` (stereo not drawn): -20.2%; for `Cc1ccc(-c2cnnc(N3CCCC3c3nccs3)n2)o1` (stereo not drawn): 3.04%.

Take `CCOCCC(=O)N1CC(=O)Nc2cc(Br)ccc21`: the cytotoxicity at 10 µM worked out at 6.87%. As for `O=C1CNc2ncnc(N3CCN(Cc4ccccc4)CC3)c2N1`, the cytotoxicity at 10 µM was 9.76%. With `O=C(c1ccnnc1)N1CC[C@H](OCC2CC2)[C@@H]1Cc1ccncc1`, the cytotoxicity at 10 µM is -1.43%.

Take `O=C(CCn1cnnn1)N1CCCC(CO)(CCCc2ccccc2)C1` (stereo not drawn): the cytotoxicity at 10 µM was 2.74%.

Regarding `COc1ccc(-n2cc(CCO)cn2)cc1C(N)=O`, the cytotoxicity at 10 µM amounted to 5.97%. The same measure for `Cc1cc(C(=O)N(C)Cc2cccs2)nc(N2CCCCC2)n1`: 17.5%; for `COc1ccccc1OCCCc1cc(C)nc(N)n1`: 0.915%; for `COc1ccc(CC(=O)N2CCN(Cc3ccco3)C[C@H]2C)cc1OC`: 1.02%. As for `c1cncc(N2CCCn3nnc(COCC4CC4)c3C2)c1`, the figure is 5.5%; as for `CCS(=O)(=O)N1CCC(c2nn(CCN(C)C)c3ncccc23)C1` (stereo not drawn), -4.88%; as for `Cc1ccc(CNS(=O)(=O)CCCC#N)cc1F`, -9.48%. The same measure for `CCS(=O)(=O)N1CCc2onc(COc3ccccn3)c2C1`: -4.72%. As for `O=C(NCc1cccs1)[C@H]1CC[C@@H]2[C@@H](CCN2C2CCC2)O1`, the cytotoxicity at 10 µM was -6.34%. Consider `CN1CCN(C)C(CNc2c(C#N)cnc3ccc(Cl)cc23)C1` (stereo not drawn), for which the cytotoxicity at 10 µM is -4.58%.

Turning to `Cc1ccc(CCNC(=O)c2cccnc2)o1`, the cytotoxicity at 10 µM is -0.996%. The same measure for `Cc1ccc(CN2CCCC3(CCN(S(C)(=O)=O)C3)C2)o1` (stereo not drawn): 2.21%. As for `CC(C)S(=O)(=O)NCC1CCCN(C(=O)c2ccc3c(c2)CCC3)C1` (stereo not drawn), the figure is -14.7%; as for `CC(=O)NCCNC(=O)CN1CCCC1Cn1nc(C)nc1C` (stereo not drawn), -1.26%. For `COC(=O)c1cccc(S(=O)(=O)NC(=O)CC2CCCC2)c1`, the cytotoxicity at 10 µM is -9.68%. Regarding `Cn1nccc1NC(=O)c1cccc(CN2C[C@H]3CC[C@@H](C2)N3)c1`, the cytotoxicity at 10 µM amounted to 6.56%. For `CCOC(C(=O)N1CCn2c(nnc2C(C)C)C1)c1ccccc1` (stereo not drawn), the cytotoxicity at 10 µM was 3.84%.

As to `CC1CN(C(=O)c2ccn(C)c(=O)c2)c2ccccc2NC1=O` (stereo not drawn), the cytotoxicity at 10 µM stood at 2.94%. The same measure for `CN(Cc1cnn(C)c1)C(=O)c1ccc(Cl)c(N2CCNC2=O)c1`: -10.8%; for `Cc1ccc(CCNc2ncnc3sc4c(c23)CCNC4)o1`: 3.94%; for `CCOc1ccc(CNCC(O)c2ccccc2)cc1Cl` (stereo not drawn): -3.4%. Take `CCCN(Cc1nccn1C)C(=O)c1cnn[nH]1`: the cytotoxicity at 10 µM was -1.21%. As for `O=C(CC1CC1)NCc1cn2c(n1)CN(Cc1cccnc1)CC2`, the figure is -78%. As to `O=C1COC2(CCN(Cc3ccccn3)CC2)CN1CC1CC1`, the cytotoxicity at 10 µM was determined as 13.9%. The same measure for `CC(C)c1cc2c(s1)NC(c1ccccc1)NC2=O` (stereo not drawn): 8.82%. The same measure for `CC(=O)NC1CCCN(C(=O)NCc2cccnc2N(C)C)C1` (stereo not drawn): -1.97%; for `NC(=O)COc1ccc(CNCc2ccc(F)cc2)cc1`: -2.05%. As for `CN1N=C(c2nc(Cc3cccc(Br)c3)no2)CCC1=O`, the figure is -6.09%; as for `Cc1nn(C)c2c(N3CCN(C)CC3)nc(C3CC3)nc12`, -5.2%; as for `COc1cccc(CNC(=O)NC2(c3nc(C)no3)CCCCC2)c1`, 4.04%. As for `CC(C)N1CCOCC2(CN(Cc3nccs3)CCO2)C1` (stereo not drawn), the cytotoxicity at 10 µM was -0.653%. For `CCOC1COC2(CCN(CC3CCOCC3)CC2)C1` (stereo not drawn), the cytotoxicity at 10 µM was -97.6%.

For the compound `CCCC(Cn1cnc(-c2ccccc2)c1-c1cncn1CC)N(C)C` (stereo not drawn), the cytotoxicity at 10 µM is 7.59%.

Take `Nc1nccnc1CC1CCCN(Cc2c[nH]c3ccccc23)C1` (stereo not drawn): the cytotoxicity at 10 µM was 2.81%. As for `O=C(Cc1cnc(-n2cccc2)s1)NCCCO`, the figure is -3.14%. Regarding `O=S(=O)(NCC1(O)CCOCC1)c1ccccc1Br`, the cytotoxicity at 10 µM is -5.93%. Turning to `CCOCc1ccc(NC(=O)NC2CCCn3nc(CC)nc32)cc1` (stereo not drawn), the cytotoxicity at 10 µM was -7.68%. Take `c1cnc(N2CCO[C@H]3CN(Cc4csnn4)C[C@H]32)cn1`: the cytotoxicity at 10 µM is 4.23%.

`COC(=O)CNC(=O)C1CCN(S(C)(=O)=O)CC1`: the cytotoxicity at 10 µM amounted to 2.91%. The same measure for `CC(=O)Nc1ccc(SCC(O)COCc2ccco2)cc1` (stereo not drawn): 8.45%; for `CC(C)c1nnc(CN2CCCC2C(=O)OCc2ccccc2)o1` (stereo not drawn): 2.78%; for `CN(C)C(=O)N1CCC2(C1)CN(c1cccnc1)C(=O)CN2C` (stereo not drawn): 6.96%. As for `CS(=O)(=O)CCCNC(=O)Nc1sc2ccccc2c1Cl`, the figure is 6.54%; as for `O=C(CCCOc1ccccc1)N1CCCC(n2cncn2)C1` (stereo not drawn), -8.57%.

On to `O=C(C1CCCCC1)N1CCC2(CCCN2CC2CC2)CC1`, for which the cytotoxicity at 10 µM turned out to be 3.56%.

Turning to `Cc1cnc(N2CCC3(CC2)CC3CNC(=O)N(C)C)nc1` (stereo not drawn), the cytotoxicity at 10 µM was 8.82%. The same measure for `Cn1ccc(CN2CCC(COC3CCCC3)CC2)cc1=O`: -1.68%. The same measure for `CNC(=O)C1CCN(C(=O)NCCc2ccc(Cl)s2)CC1`: -12.3%. As for `CCN(Cc1cccc2c1OCO2)C(=O)NCCOC`, the figure is 1.45%.
